Consider one compound from ChEMBL document CHEMBL4308845, “Allosteric Activation of Striatal-Enriched Protein Tyrosine Phosphatase (STEP, PTPN5) by a Fragment-like Molecule” (J Med Chem, 2019).

The structures appear in SMILES notation. Active and inactive are the calls of the source. No cut-off for these calls is given here.

Experiment [1] has as its target T1, Tyrosine-protein phosphatase non-receptor type 1 (Homo sapiens) (UniProt P18031).
T1 sequence (whole entry): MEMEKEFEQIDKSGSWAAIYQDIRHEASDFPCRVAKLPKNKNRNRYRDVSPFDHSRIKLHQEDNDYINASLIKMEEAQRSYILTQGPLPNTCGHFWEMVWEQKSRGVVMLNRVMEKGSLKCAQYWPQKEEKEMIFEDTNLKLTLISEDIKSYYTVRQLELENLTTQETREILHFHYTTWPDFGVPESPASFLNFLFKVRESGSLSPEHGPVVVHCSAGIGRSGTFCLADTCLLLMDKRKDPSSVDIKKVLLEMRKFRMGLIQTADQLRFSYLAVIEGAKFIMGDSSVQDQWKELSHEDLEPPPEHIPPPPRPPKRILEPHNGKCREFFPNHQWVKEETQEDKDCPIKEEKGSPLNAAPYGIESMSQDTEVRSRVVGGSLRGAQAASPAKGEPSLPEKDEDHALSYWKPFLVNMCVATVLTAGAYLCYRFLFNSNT
Put plainly: Activation of human PTP1B (1 to 405 residues) at 500 uM preincubated for 10 mins followed by EDT-pY-Y-RKG-amide substrate addition and measured after 1.5 hrs by AlphaLISA assay. An outline of the steps:
(§1)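 In-house PTP1B (1−405) at 500 pM final, preincubated 10 min at 24 °C with compound (up to 500 μM), then EDT-pY-Y-RKG-amide (1.4 μM final) or pFYN (20 μM final) added; 1.5 h at 24 °C, humidified. Stopped with 200 μM orthovanadate. Competition AlphaScreen using biotin-Ahx-EDT-pY-Y-RKG-amide (2.5 nM), anti-pTyr antibody 4G10 (500 pM), beads (5 μg/mL each), 2 h at 24 °C. Read against on-plate substrate standard curve.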

Experiment [2] is filed under the species Homo sapiens. Put plainly: Activation of human STEP46 (197 to 565 residues) expressed in Escherichia coli BL21(DE3) at 500 uM using biotin-pFyn peptide substrate after 60 mins by AlphaLISA assay relative to control. An outline of the steps: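 STEP46 (50 nM final) with biotinylated pFyn peptide (20 nM final) and compound in 1% DMSO, 60 min at room temperature in the dark. Detection by anti non-phospho Src/Tyr416 antibody in stop buffer containing 10 μM orthovanadate, plus protein A acceptor and streptavidin donor beads, 15 min each. % CTL computed against enzyme (100%) and no-enzyme (0%) controls.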

Experiment [3] is filed under the species Homo sapiens. Put plainly: Activation of human STEP46 (197 to 565 residues) expressed in Escherichia coli BL21(DE3) at 300 uM preincubated for 10 mins followed by DiFMUP substrate addition and measured at 1 min time interval for 30 mins by fluorescence assay relative to control. Summed up:
(§2)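 STEP46 preincubated 10 min at room temperature with compound; reaction started with DiFMUP. Final: 100 nM STEP46, 1 μM DiFMUP, 50 mM HEPES, 0.02% Brij 35, 1 mM DTT, 5% DMSO. Fluorescence (ex 340/em 460 nm) every 1 min for 30 min at 37 °C; no-enzyme background subtracted. Linear slope expressed relative to enzyme without compound (100%).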

For experiment [4], the target named is T1, Tyrosine-protein phosphatase non-receptor type 1 (Homo sapiens). Put plainly: Activation of human PTP1B (1 to 405 residues) at 500 uM preincubated for 10 mins followed by pFYN substrate addition and measured after 1.5 hrs by AlphaLISA assay. An outline of the steps:
as §1

For experiment [5], the species on record is Homo sapiens. Put plainly: Activation of human STEP46 (197 to 565 residues) expressed in Escherichia coli BL21(DE3) at 1000 uM preincubated for 10 mins followed by DiFMUP substrate addition and measured at 1 min time interval for 30 mins by fluorescence assay relative to control. An outline of the steps:
as §2

Experiment [6] concerns the target T2, Tyrosine-protein phosphatase non-receptor type 5 (Homo sapiens) (UniProt P54829).
T2 sequence (whole entry): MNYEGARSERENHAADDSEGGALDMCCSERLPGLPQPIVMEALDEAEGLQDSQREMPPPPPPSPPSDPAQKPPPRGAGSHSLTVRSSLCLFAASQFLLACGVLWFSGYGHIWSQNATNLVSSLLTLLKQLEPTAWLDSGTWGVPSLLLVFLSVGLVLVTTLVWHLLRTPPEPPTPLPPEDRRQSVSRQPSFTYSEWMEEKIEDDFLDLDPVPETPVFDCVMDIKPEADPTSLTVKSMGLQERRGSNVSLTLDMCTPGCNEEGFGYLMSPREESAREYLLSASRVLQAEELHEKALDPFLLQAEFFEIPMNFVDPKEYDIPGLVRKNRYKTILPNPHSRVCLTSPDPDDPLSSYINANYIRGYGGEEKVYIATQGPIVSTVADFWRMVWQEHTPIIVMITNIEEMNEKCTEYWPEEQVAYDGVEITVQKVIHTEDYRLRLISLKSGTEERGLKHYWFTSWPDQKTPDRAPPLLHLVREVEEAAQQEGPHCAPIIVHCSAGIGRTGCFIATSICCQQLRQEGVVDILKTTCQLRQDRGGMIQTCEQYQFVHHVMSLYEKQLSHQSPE
Put plainly: Binding affinity to human 15N-labeled STEP PTP domain (281 to 563 residues) expressed in Escherichia coli OD2 assessed as induction of chemical perturbation at 500 uM by 1H,15N TROSY NMR spectral analysis. An outline of the steps: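 40 μM 15N-labelled STEP PTP domain in 20 mM Tris-d11, 100 mM NaCl, 1 mM TCEP, pH 7.4, 8% D2O, 1% DMSO-d6, 298 K. TROSY spectra used 192 transients and 64 indirect points. Binders were called by manual comparison with the protein-only reference spectrum.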

Experiment [7] has as its target T2, Tyrosine-protein phosphatase non-receptor type 5 (Homo sapiens). Put plainly: Activation of human STEP PTP domain (281 to 563 residues) expressed in Escherichia coli BL21(DE3) assessed as ratio of Kcat to Km at 500 uM using pFyn peptide substrate after 60 mins by RapidFire MS/MS assay (reference value: 400 +/- 20 /M/s).

`N=C(N)Nc1cc(C2CCNCC2)cc(C(F)(F)F)c1`: the outcome in experiment [1] and in experiment [4] was inactive. Moreover, the values for the Activity in the experiment filed under Homo sapiens [2], in the experiment listed under Homo sapiens [3] and in the experiment filed under Homo sapiens [5] were 56%, 27% and 48%, respectively. Also, in experiment [6], the outcome was Active. The Ratio in experiment [7] is 650 M⁻¹ s⁻¹.
